In ChEMBL document CHEMBL1123877, “Metabolic synthesis of arylacetic acid antiinflammatory drugs from arylhexenoic acids. 2. Indomethacin” (1987):

Key:
[1] = tested on: Mus musculus; assay: Inhibition of phenylbenzoquinone writhing in mice was tested at the dose of 30 mg/kg for 6 hr; format: functional
Method in brief: (§1)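 Male CD-1 mice, 18-22 g, groups of 10, fasted overnight. Oral dose in 1% methylcellulose (0.1 mL/10 g) at set times before phenylbenzoquinone, 2.0 mg/kg ip. Writhes counted 5-15 min after PBQ. % inhibition = 100 − (drug mean/vehicle mean × 100).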

[2] = tested on: Rattus norvegicus; assay: Analgesic activity was measured in rat yeast induced hyperalgesia assay at a dose of 30 mg/kg for 1 hr.; format: functional
Method in brief: (§2)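 Female Sprague-Dawley rats, 50-60 g, groups of 10, fasted overnight. Brewer's yeast (5% in 0.1 mL) injected subplantar. Compound given orally in 1% methylcellulose, 0.1 mL/10 g. Each group tested once, always 3 h after yeast. An animal counts as analgesic if vocalization needs ≥25 mmHg on the inflamed paw. Result is percent of animals analgesic.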

[3] = tested on: Mus musculus; assay: Inhibition of phenylbenzoquinone writhing in mice was tested at the dose of 30 mg/kg for 2 hr; format: functional; method in brief: as §1
[4] = tested on: Rattus norvegicus; assay: Plasma drug level was measured in rat yeast induced hyperalgesia assay in presence of indomethacin at a dose of 30 mg/kg for 8 hr.; format: functional
Method in brief: (§3)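 Rats are bled after the yeast hyperalgesia test. 50 μL plasma is mixed with an equal volume of 0.1 N HCl and injected directly on a C-18 reverse-phase HPLC column. Eluent is methanol/0.01 M phosphate pH 4 (65:35), 1.5 mL/min, with UV detection at 254 nm. Parent compound and indomethacin are quantified against standard calibration. Mean ± SEM, n=10.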

[5] = tested on: Rattus norvegicus; assay: (§4) Vocalization threshold value was measured in rat yeast induced hyperalgesia assay at a dose of 30 mg/kg for 8 hr.; format: functional
[6] = tested on: Rattus norvegicus; assay: Plasma drug level was measured in rat yeast induced hyperalgesia assay in presence of indomethacin at a dose of 30 mg/kg for 1 hr.; format: functional; method in brief: as §3
[7] = tested on: Rattus norvegicus; assay: as §4; format: functional; remark: listed apart in the source
Method in brief: (§5)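 Female Sprague-Dawley rats, 50-60 g, groups of 10, fasted overnight. Brewer's yeast (5% in 0.1 mL) injected subplantar, then oral dosing in 1% methylcellulose. An air-driven piston (2 mm) presses the plantar surface of the normal and yeast-injected paws. The pressure that causes vocalization is read on a manometer in mmHg, tested 3 h after yeast. Normal vs inflamed paw compared by paired t test. Mean ± SEM.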

[8] = tested on: Rattus norvegicus; assay: Plasma drug level was measured in rat yeast induced hyperalgesia assay in presence of drug 6 or 7 at a dose of 30 mg/kg for 1 hr.; format: functional; method in brief: as §3
[9] = tested on: Rattus norvegicus; assay: Plasma drug level was measured in rat yeast induced hyperalgesia assay in presence of drug 6 or 7 at a dose of 30 mg/kg for 8 hr.; format: functional; method in brief: as §3
[10] = tested on: Rattus norvegicus; assay: Analgesic activity was measured in rat yeast induced hyperalgesia assay at a dose of 30 mg/kg for 4 hr.; format: functional; method in brief: as §2
[11] = tested on: Rattus norvegicus; assay: Plasma drug level was measured in rat yeast induced hyperalgesia assay in presence of drug 6 or 7 at a dose of 30 mg/kg for 4 hr.; format: functional; method in brief: as §3
[12] = tested on: Mus musculus; assay: Inhibition of phenylbenzoquinone writhing in mice was tested at the dose of 30 mg/kg for 1 hr; format: functional; method in brief: as §1
[13] = tested on: Rattus norvegicus; assay: Vocalization threshold value was measured in rat yeast induced hyperalgesia assay at a dose of 10 mg/kg for 1 hr.; format: functional; method in brief: as §5
[14] = tested on: Rattus norvegicus; assay: Plasma drug level was measured in rat yeast induced hyperalgesia assay in presence of indomethacin at a dose of 30 mg/kg for 4 hr.; format: functional; method in brief: as §3
[15] = tested on: Rattus norvegicus; assay: Analgesic activity was measured in rat yeast induced hyperalgesia assay at a dose of 30 mg/kg for 8 hr.; format: functional; method in brief: as §2
[16] = tested on: Mus musculus; assay: Inhibition of phenylbenzoquinone writhing in mice was tested at the dose of 30 mg/kg for 4 hr; format: functional; method in brief: as §1
[17] = tested on: Rattus norvegicus; assay: Vocalization threshold value was measured in rat yeast induced hyperalgesia assay at a dose of 30 mg/kg for 1 hr.; format: functional; method in brief: as §5
[18] = tested on: Rattus norvegicus; assay: Vocalization threshold value was measured in rat yeast induced hyperalgesia assay at a dose of 30 mg/kg for 4 hr.; format: functional; method in brief: as §5
[19] = tested on: Rattus norvegicus; assay: (§6) Vocalization threshold value was measured in rat yeast induced hyperalgesia assay at a dose of 10 mg/kg for 8 hr.; format: functional
[20] = tested on: Rattus norvegicus; assay: Analgesic activity was measured in rat yeast induced hyperalgesia assay at a dose of 10 mg/kg for 1 hr.; format: functional; method in brief: as §2
[21] = tested on: Rattus norvegicus; assay: Analgesic activity was measured in rat yeast induced hyperalgesia assay at a dose of 10 mg/kg for 6 hr.; format: functional; method in brief: as §2
[22] = tested on: Rattus norvegicus; assay: Analgesic activity was measured in rat yeast induced hyperalgesia assay at a dose of 10 mg/kg for 8 hr.; format: functional; method in brief: as §2
[23] = tested on: Rattus norvegicus; assay: Plasma drug level was measured in rat yeast induced hyperalgesia assay in presence of indomethacin at a dose of 30 mg/kg for 12 hr.; format: functional; method in brief: as §3
[24] = tested on: Rattus norvegicus; assay: as §6; format: functional; method in brief: as §5; remark: listed apart in the source
[25] = tested on: Rattus norvegicus; assay: Analgesic activity was measured in rat yeast induced hyperalgesia assay at a dose of 30 mg/kg for 24 hr.; format: functional; method in brief: as §2
[26] = tested on: Rattus norvegicus; assay: Analgesic activity was measured in rat yeast induced hyperalgesia assay at a dose of 30 mg/kg for 12 hr.; format: functional; method in brief: as §2
[27] = tested on: Rattus norvegicus; assay: Plasma drug level was measured in rat yeast induced hyperalgesia assay in presence of drug 6 or 7 at a dose of 30 mg/kg for 12 hr; format: functional; method in brief: as §3
[28] = tested on: Rattus norvegicus; assay: Vocalization threshold value was measured in rat yeast induced hyperalgesia assay at a dose of 30 mg/kg for 12 hr.; format: functional; method in brief: as §5
[29] = tested on: Rattus norvegicus; assay: Vocalization threshold value was measured in rat yeast induced hyperalgesia assay at a dose of 10 mg/kg for 6 hr.; format: functional; method in brief: as §5
[30] = tested on: Rattus norvegicus; assay: (§7) Vocalization threshold value was measured in rat yeast induced hyperalgesia assay at a dose of 30 mg/kg for 24 hr.; format: functional; method in brief: as §5
[31] = tested on: Rattus norvegicus; assay: as §7; format: functional; remark: listed apart in the source
[32] = tested on: Rattus norvegicus; assay: Plasma drug level was measured in rat yeast induced hyperalgesia assay in presence of indomethacin at a dose of 30 mg/kg for 24 hr.; format: functional; method in brief: as §3
[33] = tested on: Rattus norvegicus; assay: (§8) Vocalization threshold value was measured in rat yeast induced hyperalgesia assay at a dose of 10 mg/kg for 4 hr.; format: functional; method in brief: as §5
[34] = tested on: Rattus norvegicus; assay: Analgesic activity was measured in rat yeast induced hyperalgesia assay at a dose of 10 mg/kg for 24 hr.; format: functional; method in brief: as §2
[35] = tested on: Rattus norvegicus; assay: Plasma drug level was measured in rat yeast induced hyperalgesia assay in presence of indomethacin at a dose of 10 mg/kg for 4 hr.; format: functional; method in brief: as §3
[36] = tested on: Rattus norvegicus; assay: Vocalization threshold value was measured in rat yeast induced hyperalgesia assay at a dose of 10 mg/kg for 24 hr.; format: functional; method in brief: as §5
[37] = tested on: Rattus norvegicus; assay: Analgesic activity was measured in rat yeast induced hyperalgesia assay at a dose of 10 mg/kg for 12 hr.; format: functional; method in brief: as §2
[38] = tested on: Rattus norvegicus; assay: as §8; format: functional; remark: listed apart in the source
[39] = tested on: Rattus norvegicus; assay: Analgesic activity was measured in rat yeast induced hyperalgesia assay at a dose of 10 mg/kg for 4 hr.; format: functional; method in brief: as §2
[40] = tested on: Rattus norvegicus; assay: Plasma drug level was measured in rat yeast induced hyperalgesia assay in presence of indomethacin at a dose of 10 mg/kg for 1 hr.; format: functional; method in brief: as §3
[41] = tested on: Mus musculus; assay: Inhibition of phenylbenzoquinone writhing in mice was tested at the dose of 3 mg/kg for 4 hr; format: functional; method in brief: as §1
[42] = tested on: Mus musculus; assay: Inhibition of phenylbenzoquinone writhing in mice was tested at the dose of 3 mg/kg for 2 hr; format: functional; method in brief: as §1
[43] = tested on: Rattus norvegicus; assay: Compound was tested for hyperalgesia activity in rats after perorally administered at 1 hr; settings: po
[44] = tested on: Mus musculus; assay: Compound was tested for […] activity in mice after perorally administered at 1 hr; format: functional; settings: po
[45] = tested on: Rattus norvegicus; assay: Vocalization threshold value was measured in rat yeast induced hyperalgesia assay at a dose of 10 mg/kg for 12 hr.; format: functional; method in brief: as §5
[46] = tested on: Rattus norvegicus; assay: Plasma drug level was measured in rat yeast induced hyperalgesia assay in presence of indomethacin at a dose of 10 mg/kg for 12 hr.; format: functional; method in brief: as §3
[47] = tested on: Rattus norvegicus; assay: Plasma drug level was measured in rat yeast induced hyperalgesia assay in presence of indomethacin at a dose of 10 mg/kg for 8 hr.; format: functional; method in brief: as §3
[48] = tested on: Mus musculus; assay: Inhibition of phenylbenzoquinone writhing in mice was tested at the dose of 3 mg/kg for 1 hr; format: functional; method in brief: as §1
[49] = tested on: Rattus norvegicus; assay: Plasma drug level was measured in rat yeast induced hyperalgesia assay in presence of indomethacin at a dose of 10 mg/kg for 24 hr.; format: functional; method in brief: as §3

Structure (SMILES): COc1ccc2c(c1)c(/C=C/CC(=O)O)c(C)n2C(=O)c1ccc(Cl)cc1
- Writhes [1]: 29.5
- inhibition in vivo at 30 mg/kg [1]: 28%
- Analgesic [2]: 10%
- Writhes [3]: 28.6
- inhibition in vivo at 30 mg/kg [3]: 32%
- Drug level [4]: <1 µg/mL
- Normal [5]: 25.4 mmHg
- Drug level [6]: <1 µg/mL
- Inflamed [7]: 21.6 mmHg
- Drug level [8]: 26 µg/mL
- Drug level [9]: 10 µg/mL
- Analgesic [10]: 30%
- Drug level [11]: 17 µg/mL
- Writhes [12]: 34
- inhibition in vivo at 30 mg/kg [12]: 19%
- Normal [13]: 25.8 mmHg
- Drug level [14]: <1 µg/mL
- Analgesic [15]: 30%
- Writhes [16]: 23
- inhibition in vivo at 30 mg/kg [16]: 46%
- Inflamed [17]: 14.2 mmHg
- Inflamed [18]: 20.2 mmHg
- Normal [18]: 23.4 mmHg

Structure (SMILES): COc1ccc2c(c1)c(/C=C/CCCC(=O)O)c(C)n2C(=O)c1ccc(Cl)cc1
- Normal [19]: 23.2 mmHg
- Analgesic [20]: 10%
- Analgesic [2]: 60%
- Writhes [3]: 15.3
- inhibition in vivo at 30 mg/kg [3]: 26%
- Drug level [4]: 2.1 µg/mL
- Analgesic [21]: 40%
- Normal [5]: 25.6 mmHg
- Analgesic [22]: 40%
- Drug level [23]: 2.2 µg/mL
- Inflamed [24]: 23.8 mmHg
- Inflamed [7]: 27.6 mmHg
- Drug level [9]: 6.1 µg/mL
- Analgesic [25]: 0%
- Analgesic [10]: 60%
- Analgesic [26]: 60%
- Drug level [27]: 1.1 µg/mL
- Inflamed [28]: 25 mmHg
- Normal [28]: 25.2 mmHg
- Drug level [11]: 24.1 µg/mL
- Writhes [12]: 16.4
- inhibition in vivo at 30 mg/kg [12]: 20%
- Inflamed [29]: 21.6 mmHg
- Normal [29]: 22 mmHg
- Inflamed [13]: 16.8 mmHg
- Normal [13]: 24 mmHg
- Normal [30]: 24.4 mmHg
- Inflamed [31]: 13 mmHg
- Drug level [32]: 1.6 µg/mL
- Drug level [14]: 2.2 µg/mL
- Analgesic [15]: 100%
- Writhes [16]: 7.2
- inhibition in vivo at 30 mg/kg [16]: 65%
- Inflamed [17]: 25.4 mmHg
- Normal [17]: 23 mmHg
- Inflamed [18]: 26 mmHg
- Normal [18]: 24.8 mmHg

Structure (SMILES): COc1ccc2c(c1)c(CC(=O)O)c(C)n2C(=O)c1ccc(Cl)cc1 [INDOMETHACIN]
- Normal [33]: 26.8 mmHg
- Analgesic [34]: 0%
- Drug level [35]: 38 µg/mL
- Normal [19]: 28.4 mmHg
- Analgesic [20]: 70%
- Inflamed [36]: 16 mmHg
- Normal [36]: 22.4 mmHg
- Analgesic [37]: 0%
- Inflamed [38]: 32 mmHg
- Analgesic [39]: 100%
- Analgesic [22]: 40%
- Drug level [40]: 21 µg/mL
- Inflamed [24]: 28.4 mmHg
- Writhes [41]: 32.9
- inhibition in vivo at 3 mg/kg [41]: 28%
- Writhes [42]: 38.3
- inhibition in vivo at 3 mg/kg [42]: 16%
- ED50 [43]: 5 mg/kg
- ED50 [44]: 3 mg/kg
- Inflamed [45]: 15.6 mmHg
- Normal [45]: 24.4 mmHg
- Inflamed [13]: 30 mmHg
- Normal [13]: 27.9 mmHg
- Drug level [46]: 9.8 µg/mL
- Drug level [47]: 21 µg/mL
- Writhes [48]: 4.8
- inhibition in vivo at 3 mg/kg [48]: 89%
- Drug level [49]: 3.3 µg/mL
